Screening results (PubChem BioAssay)
OXTR agonist – agonists of human oxytocin receptor; activation, % at 3 µM; CHO-OTR cells, Fluo-8 calcium fluorescence; normalized: DMSO 0%, oxytocin 100%; 320,000 compounds, 0.32% hits;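 active = activation above the mean of all tested compounds plus 3 SD, cutoff set per screening run, cut at about 20% in these data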;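 note: peak over basal fluorescence ratio from a 100 s FLIPR kinetic read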
Target sequence (P30559 whole entry, looked up): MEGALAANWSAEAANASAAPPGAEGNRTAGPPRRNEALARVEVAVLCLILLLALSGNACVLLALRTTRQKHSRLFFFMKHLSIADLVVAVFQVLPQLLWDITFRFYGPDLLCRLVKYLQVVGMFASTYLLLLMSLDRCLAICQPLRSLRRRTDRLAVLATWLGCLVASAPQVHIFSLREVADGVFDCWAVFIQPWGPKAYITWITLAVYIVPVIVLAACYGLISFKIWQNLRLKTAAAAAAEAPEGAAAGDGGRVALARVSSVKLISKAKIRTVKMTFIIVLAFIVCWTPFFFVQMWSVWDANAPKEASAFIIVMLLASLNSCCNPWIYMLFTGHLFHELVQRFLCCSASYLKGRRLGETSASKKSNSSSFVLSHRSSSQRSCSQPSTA
OXTR potentiate – potentiates the human oxytocin receptor response; P30559; activation, % at 3 µM; AID 2445; CHO-OTR cells, Fluo-8 calcium fluorescence, potentiator mode; 0% = oxytocin EC15, 100% = EC100; 320,000 compounds, 0.061% hits;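 active = activation above that plate's cutoff, the mean activation of tested compounds plus 3 SD, cut at about 6.6% in these data, passing the limit was not always enough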
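Measured by – Fluo-8 calcium dye fluorescence · Test system – human OTR in CHO cells · Dosing – one concentration, 3.0 µM compound · Controls – EC15 oxytocin alone as 0%, 75 nM oxytocin as 100% · Evaluation – normalized max/min fluorescence ratio, % activation · Timing – 6 min pre-incubation, 100 s read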
V1aR counter – counter-screen for oxytocin receptor agonists: human V1a receptor agonists | P37288 | activation, % at 3 µM | CHO-V1R cells, Fluo-8 calcium fluorescence, agonist mode; 0% DMSO, 100% 3 nM vasopressin | 320,000 compounds, 0.25% hits;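 active = activation above the mean activation of all tested compounds plus 3 SD, per screening run, cut at about 20% in these data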;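 note: signal is peak over basal fluorescence ratio across a 100 second FLIPR read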
TAAR1 ag – human TAAR1 agonism | CHO RD-HGA16 TAAR1, Fluo-8 calcium fluorescence; vehicle wells 0%, saturating PEA agonist 100% | activation, % at 3 µM | 360,000 compounds, 0.99% hits | AID 624467;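 active = activation above the mean activation of all test compounds in the run plus 3 SD, cut at about 38% in these data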
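Test system: RD-HGA16 (CHO) cells co-expressing Gα16 and hTAAR1 | Doses: Single dose, 3 µM | Schedule: 17-24 h seeding, 75 min 37 °C dye, 30 min RT | Evaluation: % activation from peak over basal fluorescence ratio, DMSO-to-PEA scaled | Technique: Kinetic Fluo-8 calcium fluorescence | Benchmarks: Low control DMSO, high control PEA (EC100)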
TAAR1 antag – antagonists of human TAAR1. inhibition, % at 3 µM. 360,000 compounds, 1.5% hits. CHO RD-HGA16 TAAR1, Fluo-8 calcium fluorescence, antagonist;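 active = inhibition above a per-plate cutoff, the mean inhibition of test compounds on that plate plus 3 SD, cut at about 49% in these data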
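Assay system: RD-HGA16 CHO cells with stable hTAAR1 and Gα16 / Reagent: EC80 β-phenethylamine stimulus / Doses: 3 µM, single point / Timing: dye loading 75 min at 37 °C, then 30 min room temperature / Measured by: Fluo-8 intracellular calcium dye fluorescence, real-time kinetic reads / Controls: vehicle wells and EC80 agonist wells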
Hits are given with their value; i = inactive; nt = no result shown. Shown are actives, neighbours in structure and some others; about 2.3% of the full set was active somewhere.

SMILES | OXTR agonist | OXTR potentiate | V1aR counter | TAAR1 ag | TAAR1 antag
Cc1ccsc1CN(C)CC(=O)Nc1ccc([N+](=O)[O-])cc1Cl | i | i | i | i | 51.5
COc1ccc(C2=NO[C@@H]3C(=O)N(c4ccc5c(c4)OCCO5)C(=O)[C@H]23)cc1OC | i | i | i | i | i
O=C1NC(Cc2ccc(O)cc2)c2nc3cc(F)c(F)cc3c(=O)n2-c2cc3ccccc3cc21 (centres undefined) | nt | nt | nt | i | i
Cc1nc(C)c(-c2ccc(SCC(=O)Nc3cccc(Cl)c3)nn2)s1 | i | i | i | i | 51.9
CCN(CC)S(=O)(=O)c1ccc(N2CCOCC2)c(NC(=O)c2cccc3c(=O)c(C)c(-c4ccccc4)oc23)c1 | i | i | i | i | 54
Cc1cccc(NC(=O)CSc2nnc(-c3cc(C)n(-c4ccccc4)c3C)o2)c1C | i | i | i | i | i
CCC1C/C(=C\c2cc(OC)c(OC)cc2OC)C(=O)/C(=C/c2cc(OC)c(OC)cc2OC)C1 (centres undefined) | i | i | i | nt | nt
CCC1(c2ccccc2)NC(=O)N(CC(=O)N2CCc3ccccc32)C1=O (centres undefined) | i | i | i | i | i
COC(=O)[C@]1(C)CCC[C@@]2(C)C3CC[C@]4(OC(C)=O)C[C@@]3(CCC21)CC4=O (some centres undefined) | i | i | i | i | 51
COC(=O)C1=CN(c2ccc(OC)cc2)C(N)=C(C#N)C1c1ccc(OC)cc1 (centres undefined) | nt | nt | nt | i | i
CCOc1cc(C(=O)Nc2ccc(S(=O)(=O)Nc3cc(C)on3)cc2)cc(OCC)c1OCC | i | i | i | i | i
C[C@@H](NCCc1ccc(O)cc1)[C@@H](O)c1ccc(O)cc1 | i | i | i | i | i
Cc1ccc(/C=N/NC(=O)c2nnn(-c3nonc3N)c2C(C)C)s1 | i | i | i | 47 | i
O=C(NC1(Cc2ccccc2)CCN(Cc2ccc(-c3ccccc3)cc2)C1=O)c1ccccc1 (centres undefined) | i | i | i | i | 62.1
CN(C)S(=O)(=O)c1cccc(NC(=O)COC(=O)[C@H](Cc2ccccc2)NC(=O)c2ccco2)c1 | i | i | i | i | 55
O=C(Cc1ccccc1Cl)NCCCn1ccnc1 | i | i | i | i | i
CCOc1cc(CNCc2ccccc2)ccc1OCc1ccc(Cl)cc1 | 26 | i | 28 | 48 | i
CCN1C(=O)c2cccc3c(S(=O)(=O)N(C)C)ccc1c23 | nt | nt | nt | i | i
CN1C2CCC1/C(=C/c1cccn1C)C(=O)/C2=C\c1cccn1C | 45 | i | 45 | i | i
CN(C(=O)COc1ccccc1C(=O)NCCOc1ccccc1)c1ccccc1 | i | i | i | i | 75
C[C@@H]1CN(C(=O)OC(C)(C)C)CCN1c1ccc(N2CCS(=O)(=O)CC2)c(C#N)c1 | nt | nt | nt | i | i
CCOc1ccc(NC(=O)CCNc2c(N3CCCC3)c(=O)c2=O)cc1 | i | i | i | i | i
Cc1cc(NC(=O)CCc2c[nH]c3ccccc23)ccc1Nc1cccnc1 | nt | nt | nt | i | i
Cc1cccc(OCC(=O)Nc2ccc(N3CCN(C(=O)c4ccco4)CC3)cc2)c1 | i | i | i | i | 56
CN(CC(=O)Nc1cccc(F)c1)C(=O)c1ccc2c(c1)CC(c1ccccc1)OC2=O (centres undefined) | nt | nt | nt | i | 58
SMILES | OXTR agonist | OXTR potentiate | V1aR counter | TAAR1 ag | TAAR1 antag
Cc1ccc2[nH]c(C)c(CCN(Cc3cccnc3)C(=S)NC(C)(C)C)c2c1 | i | i | i | i | i
COc1ccc(Br)cc1CN(C)CC(=O)Nc1c(Cl)ccc(C)c1Cl | i | i | i | i | i
COc1ccc(CCNC(=O)c2cc(C(=O)c3cc(C)ccc3O)cn(CCc3ccc(OC)cc3)c2=O)cc1 | i | i | i | i | 54.3
c1ccc2c(c1)OCCOCCOc1ccccc1OCCOCCO2 | i | i | i | i | 52.7
NC(=O)c1ccsc1NC(=O)COC(=O)Cc1cccc2ccccc12 | i | i | i | i | 73.3
COc1cc(/C=C/C(=O)NCCc2ccc(S(N)(=O)=O)cc2)ccc1OCC#N | i | i | i | i | i
COc1ccc(CC(N)c2csc(NC(=O)c3ccc(F)cc3)n2)cc1 (centres undefined) | nt | nt | nt | i | i
Cc1[nH]c2ccccc2c1/C=N/NC(=O)c1cccc([N+](=O)[O-])c1 | i | i | i | i | i
Cc1cc2nc3c(=O)n(CCc4ccccc4)c(=O)[nH]c3nc2cc1N | 64 | i | 41 | 39 | i
CCOC(=O)/C(=C/C=C1\Sc2cc(OCC)c(OCC)cc2N1CC)C(C)=O | 248 | i | 289 | 158 | 73
CCC(C(=O)OCC(=O)C1(O)CCC2C3CCC4=CC(=O)CCC4(C)C3C(O)CC21C)C(C)C (centres undefined) | nt | nt | nt | i | 62
CSc1ncccc1C(=O)OCC(=O)N(C)C | i | i | i | i | i
C=CC[C@@H](Cc1ccc(F)cc1)C(=O)OC[C@H]1CCCN1C(=O)[C@H](CC=C)CC(=O)N[C@H](CO)Cc1ccccc1 | i | i | i | i | 50
Cc1cc(C(=O)Nc2cccc3c2O[C@H](CN(C)CC2CC2)[C@@H](C)CN([C@H](C)CO)C3=O)n(C)n1 | i | i | i | 43 | i
CC#CCN1C(=O)N[C@@H](c2ccccc2)C(C(=O)OC)=C1C | i | i | i | i | i
CCc1ccc(N2C=C(C(=O)OC)C(c3ccc(OC)cc3)C(C#N)=C2N)cc1 (centres undefined) | nt | nt | nt | i | 59
O=C(CCNC(=O)c1ccc(Br)cc1)NCC1CCCO1 (centres undefined) | i | i | i | i | i
COc1cccc(-c2sc3ccccc3c2-c2ccc(OCCN(C)C)cc2)c1 | i | i | i | i | 51
CCN(CC(=O)Nc1ccc(NC(C)=O)cc1)C(=O)c1ccc2c(c1)OCCO2 | i | i | i | i | i
CCOC(=O)Cc1csc(NC(=O)/C=C/c2ccc(Br)o2)n1 | i | i | i | i | 48.6
CCOc1cc(/C=C2/SC(=S)N(Cc3ccccc3)C2=O)ccc1O | 26 | i | 37 | i | i
C=CCC[C@@H](Cc1ccc(F)cc1)C(=O)OC[C@@H]1CCCN1C(=O)[C@@H](CC=C)CC(=O)N(CCO)Cc1ccccc1 | i | i | i | i | 57
CC(=O)c1cccc(NC(=O)CSc2ccc(-c3sc(C)nc3C)nn2)c1 | i | i | i | i | i
COC(=O)c1ccc(COc2ccc(-c3nnn(CC(N)=O)n3)cc2)cc1 | i | i | i | i | i
COC(=O)[C@@H](NC(=O)NCc1cccs1)C(C)C | i | i | i | i | i
O=C1/C(=C\c2ccccc2)CN(C(=O)CCN2CCCCC2)C/C1=C/c1ccccc1 | nt | nt | nt | i | i
CCOC(=O)c1ccc(S(=O)(=O)Nc2ccccc2-c2nnn(CC)n2)cc1 | nt | nt | nt | i | 53
Cc1ccc(C(=O)N2N=C(c3cccc(NS(C)(=O)=O)c3)CC2c2cccs2)cc1 (centres undefined) | i | i | i | i | 51
